Reference: article PMC7524064 (ESC Heart Failure, 2020)

Legend:
human atrial trabeculae = assay: Contractility of human atrial trabeculae
Outline: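 Right atrial appendage trabeculae came from patients undergoing aorto-coronary bypass and were held isometric. After about 30 min equilibration they were stretched to maximal steady-state twitch force and paced at 1 Hz. Test compound (1, 3, 10 μM) or KN93 (5 μM) was washed in for 20 min. Post-rest pauses were 10, 30 and 120 s. Developed and diastolic tension were normalized to each patient's vehicle control.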

[1] = system: human atrial cardiomyocytes; assay: Ca sparks and SR Ca leak, confocal line scans; type: cell-based; conditions: AIP (2 μM)
Outline: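 Myocytes on laminin-coated chambers were loaded 15 min with 10 μmol/L Fluo-4 AM plus 0.02% (w/v) pluronic acid. They were superfused with normal Tyrode solution and imaged by laser-scanning confocal line scans at room temperature. Treatments were test compound at 1, 3 or 10 μM, or myristoylated AIP at 2 μM.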

[2] = system: murine ventricular cardiomyocytes; assay: Action potentials in murine ventricular cardiomyocytes; type: cell-based, mouse; conditions: RA608 1, 3, 10 μM; myristoylated AIP 2 μmol/L
[3] = system: human atrial cardiomyocytes; assay: Action potentials in human atrial cardiomyocytes; type: cell-based; conditions: RA608 1, 3, 10 μM; AIP
Outline: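 Ruptured-patch whole-cell current clamp at room temperature on isolated human atrial cardiomyocytes from seven patients. Action potentials were recorded with vehicle, test compound at 1, 3 or 10 μM, or myristoylated AIP.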

Row | Compound | contraction amplitude after pause (human atrial trabeculae; KN93 5 μmol/L, compared with RA608) | diastolic tension normalized to vehicle (human atrial trabeculae; KN93 (5 μM)) | relaxation time (time to 80% of relaxation) (human atrial trabeculae; RA608 1, 3, 10 μM, KN93 5 μM) | SR Ca leak vs vehicle [1] | AP duration (APD50) [2] | AP duration (APD50, APD80) vs vehicle [3]
1 | COc1ccc(S(=O)(=O)N(CCO)c2ccccc2CN(C)C/C=C/c2ccc(Cl)cc2)cc1 [KN93] | comparable increase | only a trend to decrease | neither RA608 nor KN93 resulted in significant alterations |  |  | 
2 | autocamtide‐2‐related autoinhibitory peptide [AIP] |  |  |  | significantly reduced | no significant effect | no significant effect
